From ChEMBL document CHEMBL1781999, “Lead optimization of aryl and aralkyl amine-based triazolopyrimidine inhibitors of Plasmodium falciparum dihydroorotate dehydrogenase with antimalarial activity in mice” (J Med Chem, 2011)
Converted amounts (≈) assume the structure as drawn.

Experiments:
[1] = Antimalarial activity against Plasmodium berghei ANKA NK65 infected in po dosed Swiss Webster mouse assessed as reduction of parasitemia level administered qd for 4 days measured 24 hrs after last dose by light microscopic analysis; assay type: functional
[2] = target: T1, Dihydroorotate dehydrogenase (Plasmodium falciparum, UniProt Q54A96); assay: Inhibition of His6-tagged recombinant Plasmodium falciparum dihydroorotate dehydrogenase expressed in Escherichia coli using L-dihydroorotate as substrate after 5 to 10 mins by DCIP dye-based assay
T1 sequence (Q54A96 whole entry): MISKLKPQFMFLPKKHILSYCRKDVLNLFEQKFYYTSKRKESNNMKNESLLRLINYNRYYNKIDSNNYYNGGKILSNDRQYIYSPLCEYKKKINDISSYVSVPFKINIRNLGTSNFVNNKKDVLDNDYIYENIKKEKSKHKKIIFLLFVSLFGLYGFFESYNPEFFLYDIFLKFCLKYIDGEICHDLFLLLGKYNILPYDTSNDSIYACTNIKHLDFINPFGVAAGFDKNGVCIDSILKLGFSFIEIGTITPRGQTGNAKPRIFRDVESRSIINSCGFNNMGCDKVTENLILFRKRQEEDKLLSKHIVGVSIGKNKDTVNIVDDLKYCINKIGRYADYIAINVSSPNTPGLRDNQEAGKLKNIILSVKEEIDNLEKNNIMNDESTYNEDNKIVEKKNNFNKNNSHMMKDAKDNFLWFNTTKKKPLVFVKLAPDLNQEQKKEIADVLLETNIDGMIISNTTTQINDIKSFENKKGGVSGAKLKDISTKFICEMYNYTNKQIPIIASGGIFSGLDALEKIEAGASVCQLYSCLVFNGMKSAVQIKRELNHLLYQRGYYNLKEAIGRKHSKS

[3] = Inhibition of His6-tagged recombinant Plasmodium berghei dihydroorotate dehydrogenase expressed in Escherichia coli using L-dihydroorotate as substrate after 5 to 10 mins by DCIP dye-based assay
Mus musculus [4] = assay: Cmax in Swiss mouse at 20 mg/kg, po measured after 24 hrs by LC-MS analysis; assay type: ADME, organism-based; parameters: dose 20 mg/kg, route oral; settings: in vivo
Summary of the method: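 Non-fasted male Swiss outbred mice given a single oral gavage dose in 0.5% w/v sodium carboxymethylcellulose, 0.5% v/v benzyl alcohol, 0.4% v/v Tween 80. One mouse per time point, cardiac blood under isoflurane, sampling to 24 h. Plasma stabilized, acetonitrile-precipitated, quantified by LC-MS against blank-plasma standards; Cmax read from concentration-time profile.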

Liver microsomes = assay: (§1) Intrinsic clearance in human liver microsome assessed per mg of protein at 1 uM after 60 mins by LC-MS analysis; assay type: ADME; settings: microsomes, 1 h, 1 µM
Summary of the method: (§2)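 Microsomal stability. Compound at 1 μM with liver microsomes (0.4 mg/mL protein) in 0.1 M phosphate pH 7.4 at 37 °C. Started with an NADPH-regenerating system plus MgCl2; controls lacked NADPH. Quenched with cold acetonitrile at time points up to 60 min. Parent loss measured by LC-MS and fitted to exponential decay to give CLint.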

Plasmodium falciparum = assay: Antimalarial activity against Plasmodium falciparum 3D7 infected in human A positive erythrocytes by [3H]hypoxanthine uptake assay in presence of serum in medium; assay type: functional, organism-based
Summary of the method: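 Growth read by [3H]-hypoxanthine uptake. Each concentration run in quadruplicate and fitted to a four-parameter variable-slope log[I]-response model for 50% growth inhibition.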

Mus musculus [5] = assay: Time duration above 1 uM plasma concentration in Swiss mouse at 20 mg/kg, po; assay type: ADME, organism-based; parameters: dose 20 mg/kg, route oral; settings: in vivo
Summary of the method: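 Non-fasted male Swiss outbred mice given a single gavage dose in suspension (0.5% Na-CMC, 0.5% benzyl alcohol, 0.4% Tween 80). One mouse per time point; blood taken by cardiac puncture under isoflurane into stabilizer over 24 h. Plasma measured by LC-MS; time above 1 μM read directly from the concentration-time profile.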

Liver = assay: Intrinsic clearance in mouse liver microsome assessed per mg of protein at 1 uM after 60 mins by LC-MS analysis; assay type: ADME; settings: microsomes, 1 h; summary of the method: as §2
[6] = Inhibition of His6-tagged recombinant Plasmodium berghei dihydroorotate dehydrogenase expressed in Escherichia coli using L-dihydroorotate as substrate after 10 to 15 mins by DCIP dye-based assay; settings: in the assay text read “5 to 10 mins” for “10 to 15 mins”
Summary of the method: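 Truncated soluble enzyme lacking the N-terminal membrane domain. Final concentrations: 0.2 mM L-dihydroorotate, 0.02 mM CoQD, 0.12 mM DCIP. Reaction started with 10 nM enzyme and read at 600 nm for 5–10 min at 20 °C. Inhibitor 0.01–100 μM in 3-fold steps, in triplicate. IC50 from a three-parameter fit of vi/vo from initial rates.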

[7] = Partition coefficient, log D of the compound at pH 7.4 by UV-HPLC analysis; settings: octanol/water
[8] = Aqueous solubility of the compound in phosphate buffer at pH 6.5; assay type: physicochemical
Summary of the method: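 Non-equilibrium solubility. Concentrated DMSO stocks were diluted into pH 6.5 phosphate buffer (final DMSO 1% v/v) and precipitation was monitored by nephelometry. Solubility is given as the concentration range just before a turbidity signal rose above background.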

Mus musculus [9] = assay: Toxicity in Swiss mouse assessed as adverse effect at 20 mg/kg, po measured after 24 hrs; assay type: organism-based; parameters: dose 20 mg/kg, route oral; settings: in vivo
[10] = target: Dihydroorotate dehydrogenase (quinone), mitochondrial (Homo sapiens, UniProt Q02127); assay: Inhibition of His6-tagged recombinant human dihydroorotate dehydrogenase expressed in Escherichia coli using L-dihydroorotate as substrate after 5 to 10 mins by DCIP dye-based assay
[11] = (§3) Plasma protein binding in human by albumin chromatographic method; assay type: ADME, cell-free; settings: read-out: PPB (converted)
Plasma = assay: as §3; assay type: ADME, cell-free
[12] = as §1; assay type: ADME, microsomes; settings: liver microsomes; summary of the method: as §2
[13] = phosphate buffer, read-out: solubility

Dihydroorotate dehydrogenase (quinone), mitochondrial, sequence (Q02127 whole entry): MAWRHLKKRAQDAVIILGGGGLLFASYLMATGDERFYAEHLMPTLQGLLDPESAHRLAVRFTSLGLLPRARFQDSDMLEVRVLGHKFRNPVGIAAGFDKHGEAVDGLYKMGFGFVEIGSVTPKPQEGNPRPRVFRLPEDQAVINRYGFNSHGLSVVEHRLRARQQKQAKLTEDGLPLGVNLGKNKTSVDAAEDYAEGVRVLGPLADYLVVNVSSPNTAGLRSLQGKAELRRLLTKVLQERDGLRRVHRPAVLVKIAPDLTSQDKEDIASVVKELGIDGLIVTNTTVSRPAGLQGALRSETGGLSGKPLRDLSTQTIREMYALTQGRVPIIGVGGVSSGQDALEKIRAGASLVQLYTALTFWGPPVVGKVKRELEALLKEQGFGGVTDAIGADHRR

| SMILES | IC50 [2] [nM] | IC50 [3] [nM] | CL (Liver microsomes) [µL/min/mg] | EC50 (Plasmodium falciparum) [nM] | CL (Liver) [µL/min/mg] | IC50 [6] [nM] | logD [7] | IC50 [10] [nM] | solubility [8, 13] [µM] | fraction unbound [11] | other results |
| --- | --- | --- | --- | --- | --- | --- | --- | --- | --- | --- | --- |
| C[C@H]1[C@H](OC(=O)CCC(=O)O)O[C@@H]2O[C@@]3(C)CC[C@H]4[C@H](C)CC[C@@H]1[C@@]24OO3 [ARTESUNATE] | – | – | – | – | – | – | – | – | – | – | ED50 [1]: 5.9 mg/kg |
| Cc1cc(NCc2ccc(C(F)(F)F)cc2)n2ncnc2n1 | > 100000 | > 100000 | – | – | – | – | – | – | – | – | – |
| Cc1cc(NC2CCc3ccccc3C2)n2ncnc2n1 (stereo unspecified) | 540 | – | < 5 | 1800 | 35 | 2300 | 2.9 | – | – | – | Cmax (Mus musculus [4]): 7800 nM; Time (Mus musculus [5]): 6 h; solubility ([8]; buffer): > 358 µM; Activity (Mus musculus [9]): Non-toxic |
| Cc1cc(Nc2ccc(C(C)C)cc2)n2ncnc2n1 | 220 | – | 30 | 780 | 241 | 880 | 3 | > 100000 | 47 (≈ 12.6 µg/mL) | 0.087 | Cmax (Mus musculus [4]): 800 nM; Activity (Mus musculus [9]): Non-toxic |
| Cc1cc(Nc2ccc(OCc3ccccc3)cc2)n2ncnc2n1 | 5400 | > 100000 | – | > 10000 | – | – | – | – | – | – | – |
| Cc1cc(Nc2ccc(C(C)(C)C)c(F)c2)n2ncnc2n1 | 35 | 110 | 32 | 97 | 68 | – | 3.5 | – | – | 0.036 | Cmax (Mus musculus [4]): 250 nM; solubility ([8]; buffer): < 2.7 µM; Activity (Mus musculus [9]): Non-toxic |
| O=C1C(O)=C([C@H]2CC[C@H](c3ccc(Cl)cc3)CC2)C(=O)c2ccccc21 [ATOVAQUONE] | – | – | – | 1.5 | – | – | – | – | – | – | PPB (Plasma): 87% |
| Cc1cc(NCCCc2ccccc2)n2ncnc2n1 | 26000 | > 100000 | – | 25000 | – | – | – | – | – | – | – |
| Cc1cc(NC2Cc3ccccc3C2)n2ncnc2n1 | 500 | – | < 5 | 400 | 32 | 2400 | 2.5 | – | 188 (≈ 49.9 µg/mL) | 0.239 | Cmax (Mus musculus [4]): 500 nM; Activity (Mus musculus [9]): Non-toxic |
| Cc1cc(Nc2ccc3c(c2)CCC3)n2ncnc2n1 | 220 | – | 77 | 800 | 341 | 1000 | 2.9 | > 100000 | 47 (≈ 12.5 µg/mL) | 0.075 | – |
| Cc1cc(Nc2ccc(NC(C)(C)C)cc2)n2ncnc2n1 | > 50000 | > 100000 | – | > 5000 | – | – | – | – | – | – | – |
| C=Cc1ccc(Nc2cc(C)nc3ncnn23)cc1 | – | – | 32 | 340 | 168 | 4500 | 2.4 | > 100000 | 25 (≈ 6.28 µg/mL) | 0.156 | – |
| Cc1cc(NC2CCc3cc(Cl)ccc3C2)n2ncnc2n1 (stereo unspecified) | 670 | 10000 | – | 10000 | – | – | – | – | – | – | – |
| Cc1cc(Nc2ccc(C(F)(F)F)cc2)n2ncnc2n1 | – | – | – | – | – | – | 2.5 | – | 21 (≈ 6.16 µg/mL) | 0.131 | microsomal CLint at 1 µM [12]: 8 µL/min/mg |
| CCCCCCCCc1ccc(Nc2cc(C)nc3ncnn23)cc1 | > 50000 | > 100000 | – | > 5000 | – | – | – | – | – | – | – |
| Cc1cc(Nc2ccc(C3CC3)cc2)n2ncnc2n1 | 420 | – | 53 | 1400 | 287 | 2900 | 2.7 | > 100000 | – | 0.132 | solubility ([8]; buffer): > 377 µM |
| Cc1cc(NOc2ccccc2)n2ncnc2n1 | > 100000 | > 100000 | – | – | – | – | – | – | – | – | – |
| C#Cc1ccc(Nc2cc(C)nc3ncnn23)cc1 | 1100 | – | 8 | 5100 | 27 | 4100 | 2.2 | > 100000 | 100 (≈ 24.9 µg/mL) | 0.182 | – |
| Cc1cc(Nc2ccc3c(c2)CCCC3)n2ncnc2n1 | – | – | 72 | 160 | 361 | 190 | 3.4 | > 100000 | 89 (≈ 24.9 µg/mL) | 0.045 | Cmax (Mus musculus [4]): 2200 nM; Time (Mus musculus [5]): 1 h; Activity (Mus musculus [9]): Non-toxic |
| Cc1cc(Nc2ccc3sccc3c2)n2ncnc2n1 | 90 | – | 64 | 66 | 162 | 600 | 2.6 | – | 22 (≈ 6.19 µg/mL) | 0.102 | Cmax (Mus musculus [4]): 400 nM; Activity (Mus musculus [9]): Non-toxic |
| CCCc1c(C)nc2ncnn2c1Nc1ccc(C)cc1 | > 100000 | > 100000 | – | > 10000 | – | – | – | > 100000 | – | – | – |
| Cc1cc(Nc2ccc(N3CCOCC3)cc2)n2ncnc2n1 | > 100000 | > 100000 | – | > 10000 | – | – | – | – | – | – | – |
| OC(c1cc(C(F)(F)F)nc2c(C(F)(F)F)cccc12)C1CCCCN1 (stereo unspecified) [MEFLOQUINE] | – | – | – | – | – | – | – | – | – | – | ED50 [1]: 3.8 mg/kg |
